Calls of active or inactive are those of the source. No cut-off for these calls is given here.
Key:
Rattus norvegicus [1] = assay: Anticonvulsant activity in rat assessed as protection against maximal electric shock-induced seizures at 30 mg/kg, po measured after […]; type: functional, organism-based
[2] = molecular target: Adenosine receptor A1 (Homo sapiens) (UniProt P30542); assay: Displacement of [3H]DPCPX from human recombinant adenosine A1 receptor expressed in CHO cells at 10^-5 M; type: cell-based
Outline: (§1)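 Radioligand binding screen run at a single test concentration of 10^-5 M. Each target used its stated receptor source (human recombinant CHO or HEK-293 cells, endogenous cell lines, or rat tissue membranes) with the listed radioligand.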

Rattus norvegicus [3] = assay: Anticonvulsant activity in rat assessed as protection against maximal electric shock-induced seizures at 30 mg/kg, po measured after 1 hr; type: functional, organism-based
Outline: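 Rats dosed ip or orally as 0.5% methylcellulose suspension; maximal electroshock at listed time. Protection = abolition of hindlimb tonic extension; 4 rats per group, scored protected/tested.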

Mus musculus [4] = assay: Anticonvulsant activity in mouse assessed as protection against 6 Hz psychomotor seizure at 20 mg/kg, ip after 2 hrs; type: functional, organism-based
Outline: (§2)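 Suspension in 0.5% methylcellulose given ip to mice; corneal stimulation with 0.2 ms monopolar rectangular pulses at 6 Hz for 3 s from a constant current device, mice restrained then released to observation cage. Protected if normal exploratory behaviour resumed within 10 s of stimulation. Scored as protected/tested, 4 mice per group.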

[5] = molecular target: Melatonin receptor type 1A (Homo sapiens) (UniProt P48039); assay: Displacement of [125I]2-iodomelatonin from human recombinant ML1A receptor expressed in CHO cells at 10^-5 M; type: cell-based; outline: as §1
Mus musculus [6] = assay: Anticonvulsant activity in mouse assessed as protection against 6 Hz psychomotor seizure at 20 mg/kg, ip after 4 hrs; type: functional, organism-based; outline: as §2
[7] = molecular target: Small conductance calcium-activated potassium channel (Rattus norvegicus) (UniProt P70604+P70606+P70605); assay: Displacement of [125I]apamin from rat cerebral cortex small conductance calcium-activated potassium channel at 10^-5 M; type: tissue-based; outline: as §1
[8] = Ratio of drug level in brain to plasma in CD1 mouse at 12.92 mg/kg, ip administered as single dose measured after 30 mins by LC/ESI-MS/MS analysis; type: ADME, organism-based; details: brain and plasma, read-out: BPR
[9] = MRT in CD1 mouse plasma at 12.92 mg/kg, ip measured up to 240 mins by LC/ESI-MS/MS analysis; type: ADME, organism-based
[10] = Retention time of the compound in mouse liver microsomes at 20 uM preincubated for 15 mins followed by addition of NADPH-regenerating system measured after 5 to 90 mins by […] analysis; type: ADME
Outline: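 Mouse liver microsomes (0.4 mg/mL) with test compound (20 µM) in 100 mM potassium phosphate, pH 7.4, were preincubated 15 min at 37 °C. An NADPH-regenerating system was then added and incubation ran 5–90 min at 37 °C. Levallorphan (20 µM) served as internal standard, and reactions were quenched with perchloric acid. The supernatant was analysed by UPLC/MS. Duplicate incubations.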

Vibrio harveyi [11] = assay: Antimutagenic activity against Vibrio harveyi BB7 assessed as inhibition of NQNO-induced mutagenicity after 48 hrs; type: functional
Outline: (§3)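 V. harveyi cultures grown exponentially to A600 0.1 at 30 °C, exposed to test compound for 15 min, then to NQNO, and grown on to A600 0.3–0.4. 5 × 10⁶ cells plated on BOSS agar with neomycin (100, final). Neomycin-resistant colonies counted after 48 h at 30 °C. Result given as % inhibition of NQNO mutagenicity; three independent repeats.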

[12] = Ratio of drug level in brain to plasma in CD1 mouse at 12.92 mg/kg, ig administered as single dose measured after 30 mins by LC/ESI-MS/MS analysis; type: ADME, organism-based; details: brain and plasma, po, read-out: BPR
Mus musculus [13] = assay: Tmax in CD1 mouse plasma at 12.92 mg/kg, ig measured up to 240 mins by LC/ESI-MS/MS analysis; type: ADME, organism-based; details: in vivo, po, 4 h
in vitro = details: mouse, liver microsomes
Vibrio harveyi [14] = assay: Antimutagenic activity against Vibrio harveyi BB7XM assessed as inhibition of NQNO-induced mutagenicity after 48 hrs; type: functional; outline: as §3
[15] = Ratio of drug level in brain to plasma in CD1 mouse at 1 mg/kg, iv administered as single dose measured after 240 mins by LC/ESI-MS/MS analysis; type: ADME, organism-based; details: brain and plasma, read-out: BPR
[16] = Ratio of drug level in brain to plasma in CD1 mouse at 12.92 mg/kg, ip administered as single dose measured after 5 mins by LC/ESI-MS/MS analysis; type: ADME, organism-based; details: brain and plasma, read-out: BPR
[17] = Ratio of drug level in brain to plasma in CD1 mouse at 12.92 mg/kg, ip administered as single dose measured after 60 mins by LC/ESI-MS/MS analysis; type: ADME, organism-based; details: brain and plasma, read-out: BPR
Mus musculus [18] = assay: Analgesic activity in mouse assessed as reduction in AUC of formalin-induced licking time during acute phase at 13 mg/kg, ip relative to control; type: functional
Outline: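 Formalin injected into a mouse hindlimb; total licking time taken as pain intensity. Compound given ip at 13 mg/kg as a suspension in 0.5% methylcellulose; vehicle-only animals served as controls.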

[19] = Neurotoxicity in ip dosed mouse after […] by rotarod test; type: toxicity, organism-based; details: in vivo
Mus musculus [20] = assay: Neurotoxicity in mouse at 30 mg/kg, ip after 4 hrs by rotarod test; type: toxicity, organism-based; details: in vivo
Outline: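 Mice were dosed ip with compound suspended in 0.5% methylcellulose. Rotarod: a 1 in. knurled rod turning at 6 rpm. Neurotoxicity was scored as failure to stay on the rod for at least 1 min in each of three trials. Results are given as the number of animals affected out of the number tested.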

[21] = Tmax in CD1 mouse brain at 12.92 mg/kg, ip measured up to 240 mins by LC/ESI-MS/MS analysis; type: ADME, organism-based
Rattus norvegicus [22] = assay: Toxicity in pilocarpine-induced status epilepticus Sprague-Dawley rat assessed as death at 400 mg/kg, ip; type: organism-based; details: in vivo
Outline: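 Pilocarpine 50 mg/kg ip given to male Sprague-Dawley rats (150–180 g). At the first stage 3–5 seizure (Racine scale), compound was given ip to groups of 8. Deaths and protection were recorded at 0.25–4 h; weight change was measured 24 h after the first stage 3 seizure.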

Mus musculus [23] = assay: Initial plasma concentration in CD1 mouse at 1 mg/kg, iv measured up to 240 mins by LC/ESI-MS/MS; type: ADME, organism-based; details: in vivo, 4 h
[24] = Cmax in CD1 mouse brain at 1 mg/kg, iv measured up to 240 mins by LC/ESI-MS/MS analysis; type: ADME, organism-based; set-up: dose 1 mg/kg, route intravenous
[25] = Ratio of drug level in brain to plasma in CD1 mouse at 1 mg/kg, iv administered as single dose measured after 15 mins by LC/ESI-MS/MS analysis; type: ADME, organism-based; details: brain and plasma, read-out: BPR
Mus musculus [26] = assay: AUMC (0 to infinity) in CD1 mouse plasma at 1 mg/kg, iv measured up to 240 mins by LC/ESI-MS/MS analysis; type: ADME, organism-based; details: in vivo, 4 h
Outline: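 Male CD1 mice fasted overnight, single iv dose 1 mg/kg; sampled at 0, 5, 15, 30, 60, 120 and 240 min (one sample per mouse, four mice per time), under ketamine/xylazine. Heparinized plasma quantified by validated LC/ESI-MS/MS; non-compartmental moment method; AUMC extrapolated to infinity using terminal rate constant from log-linear regression.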

Melatonin receptor type 1A (Homo sapiens), sequence (P48039 whole entry): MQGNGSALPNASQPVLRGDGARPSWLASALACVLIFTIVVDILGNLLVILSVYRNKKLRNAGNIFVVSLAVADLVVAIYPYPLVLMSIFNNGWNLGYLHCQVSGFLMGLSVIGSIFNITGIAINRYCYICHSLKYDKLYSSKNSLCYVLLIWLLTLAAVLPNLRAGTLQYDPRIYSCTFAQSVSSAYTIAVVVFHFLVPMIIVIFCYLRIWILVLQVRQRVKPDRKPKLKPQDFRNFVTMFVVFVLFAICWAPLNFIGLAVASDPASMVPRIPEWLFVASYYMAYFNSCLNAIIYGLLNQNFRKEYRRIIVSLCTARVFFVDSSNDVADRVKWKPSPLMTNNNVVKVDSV
Adenosine receptor A1 (Homo sapiens), sequence (P30542 whole entry): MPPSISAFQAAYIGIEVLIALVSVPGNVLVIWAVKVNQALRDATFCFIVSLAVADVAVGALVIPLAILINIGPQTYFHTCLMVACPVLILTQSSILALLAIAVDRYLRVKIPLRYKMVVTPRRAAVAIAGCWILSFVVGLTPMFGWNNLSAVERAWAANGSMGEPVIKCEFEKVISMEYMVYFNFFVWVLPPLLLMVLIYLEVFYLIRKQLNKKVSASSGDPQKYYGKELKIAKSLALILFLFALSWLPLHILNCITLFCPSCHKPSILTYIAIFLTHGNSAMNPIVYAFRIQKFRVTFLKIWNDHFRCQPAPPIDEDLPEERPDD

Cc1cccc(C)c1OCCOCCN[C@@H](C)CO
Activity (Rattus norvegicus [1]): inactive | inhibition [2]: -6.9% | Activity (Rattus norvegicus [3]): inactive | Activity (Mus musculus [4]): inactive | inhibition [5]: -7.5% | Activity (Mus musculus [6]): inactive | inhibition [7]: -0.9%

Cc1cccc(C)c1OCCOCCN[C@H](C)CO.Cl
Kp at 0.5 h [8]: 4.25 | MRT [9]: 85.2 min | Retention_time [10]: 3.81 min | inhibition (INH) (Vibrio harveyi [11]): 75% | Kp at 0.5 h [12]: 2.12 | Tmax (Mus musculus [13]): 5 min | microsomal CLint at 20 µM (in vitro): 47 µL/min/mg | inhibition (INH) (Vibrio harveyi [14]): 41% | Kp at 4 h [15]: 2.98 | Kp at 5 min [16]: 1.13 | Kp at 1 h [17]: 1.91 | inhibition in vivo at 13 mg/kg (Mus musculus [18]): 54.9% | TD50 at […] [19]: 33.3 mg/kg | Activity (Mus musculus [20]): Non-toxic | Tmax [21]: 15 min | Activity (Rattus norvegicus [22]): Non-toxic | C0 (Mus musculus [23]): 2200 ng/mL | Cmax [24]: 11500 ng/mL | Kp at […] [25]: 5.36 | AUMC (Mus musculus [26]): 956 ng·h²/mL

From ChEMBL document CHEMBL3774372, “Design, physico-chemical properties and biological evaluation of some new N-[(phenoxy)alkyl]- and N-{2-[2-(phenoxy)ethoxy]ethyl}aminoalkanols as anticonvulsant agents” (Bioorg Med Chem, 2016)
